Measurements from ChEMBL document CHEMBL1125042, “Hypolipidemic activity of rifamycin derivatives” (J Med Chem, 1990).
In brackets after ≈: the same amount, converted by molar mass.

Key:
Rattus norvegicus [1] = test: Hypolipidemic activity was determined in male rats, and high-density lipoprotein level was determined at 10 mg/kg; type: functional
In short: (§1)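 Male Wistar rats (200–230 g), eight per group, were dosed orally in PEG 400 at 8 a.m. for 4 days, plus a second dose at 4 p.m. on day 4. Rats were fasted 16 h and killed 16 h after the last dose. Sera from pairs of rats were pooled. LDL (up to 1.040 g/cm³) was separated by ultracentrifugation and the HDL infranatant taken. Cholesterol was measured enzymatically. Results are % versus vehicle control, mean ± SEM of four pools, Student's t test.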

Rattus norvegicus [2] = test: Tested for hypolipidemic activity in male rats, cholesterol was determined in serum at 10 mg/kg; type: functional
In short: (§2)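 Groups of eight male Wistar rats (200–230 g) dosed orally in PEG 400, either daily for 7 days (killed 24 h after the last dose) or for 4 days with a second dose on day 4 (killed 16 h later). Fasted 16 h. Paired sera pooled, lipoproteins separated by ultracentrifugation (1.006 and 1.040 g/cm³), HDL taken as the infranatant. Cholesterol measured enzymatically; % vs vehicle, mean ± SEM of four pools.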

Staphylococcus aureus = test: Antibacterial activity against Staphylococcus aureus 10B; type: functional
In short: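 Agar dilution on DST agar with 2-fold drug dilutions. Inoculum of 10⁴ viable S. aureus 10B was taken from liquid-nitrogen stock, thawed 30 min and not subcultured. It was applied by multipoint replicator and incubated overnight at 37 °C. MIC is the lowest concentration inhibiting growth relative to control cultures.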

Rattus norvegicus [3] = test: Hypolipidemic activity was determined in male rats, and low-density lipoprotein level was determined at 10 mg/kg; type: functional; in short: as §1
[4] = Inhibitory activity against RNA polymerase was determined; parameters: species or system Escherichia coli
In short: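 E. coli DNA-dependent RNA polymerase inhibition measured in vitro on ether-extracted, permeabilized E. coli cells.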

Rattus norvegicus [5] = test: Hypolipidemic activity was determined in male rats, and low-density lipoprotein level was determined at 20 mg/kg; type: functional; in short: as §1
Rattus norvegicus [6] = test: Hypolipidemic activity was determined in male rats, and high-density lipoprotein level was determined at 20 mg/kg; type: functional; in short: as §1
Rattus norvegicus [7] = test: Tested for hypolipidemic activity in male rats, cholesterol was determined in serum at 20 mg/kg; type: functional; in short: as §2

Row | MIC (Staphylococcus aureus) [µg/mL] | IC50 [4] [µg/mL] | SMILES | Activity (Rattus norvegicus [1]) [%] | Activity (Rattus norvegicus [2]) [%] | Activity (Rattus norvegicus [3]) [%] | Activity (Rattus norvegicus [5]) [%] | Activity (Rattus norvegicus [6]) [%] | Activity (Rattus norvegicus [7]) [%]
1 | > 128 | > 100 | CC(=O)OC1C(C)C2/C=C/OC3(C)Oc4c(C)c(O)c5c(O)c(c(N6CCN(Cc7c(C)cc(C)cc7C)CC6)c(O)c5c4C3=O)NC(=O)/C(C)=C\C=C\C(C)C(O)C(C)C(O2)C1C (stereo unspecified) | -4 | 0 | -9 |  |  | 
2 | 2 (≈ 2.17 µM) | 8 (≈ 8.69 µM) | COC1CCOC2(C)Oc3c(C)c(O)c4c(O)c(c(N5CCN(Cc6c(C)cc(C)cc6C)CC5)c(O)c4c3C2=O)NC(=O)C(C)CCCC(C)C(O)C(C)C(O)C(C)C(OC(C)=O)C1C (stereo unspecified) | -27 | -30 | -32 |  |  | 
3 | 64 (≈ 70.2 µM) |  | COC1/C=C/OC2(C)Oc3c(C)c(O)c4c(O)c(c(N5CCN(Cc6c(C)cc(C)cc6C)CC5)c(O)c4c3C2=O)NC(=O)/C(C)=C\C=C\C(C)C(=O)C(C)C(O)C(C)C(OC(C)=O)C1C (stereo unspecified) | -15 | -11 | 1 |  |  | 
4 | < 0.1 |  | CCC1CCN(c2c3c(O)c4c(O)c(C)c5c(c4c2O)C(=O)C(C)(O/C=C/C(OC)C(C)C(OC(C)=O)C(C)C(O)C(C)C(O)C(C)/C=C/C=C(/C)C(=O)N3)O5)CC1 (stereo unspecified) |  |  |  | -51 | -61 | -57
5 | < 0.1 |  | COC1/C=C/OC2(C)Oc3c(C)c(O)c4c(O)c(c(N5CCC(C(C)(C)C)CC5)c(O)c4c3C2=O)NC(=O)/C(C)=C\C=C\C(C)C(O)C(C)C(O)C(C)C(OC(C)=O)C1C (stereo unspecified) |  |  |  | -52 | -48 | -51
6 | 0.5 (≈ 0.539 µM) |  | COC1/C=C/OC2(C)Oc3c(C)c(O)c4c(O)c(c(N5CCN(Cc6ccc(C(C)(C)C)cc6)CC5)c(O)c4c3C2=O)NC(=O)/C(C)=C\C=C\C(C)C(O)C(C)C(O)C(C)C(OC(C)=O)C1C (stereo unspecified) |  |  |  | -70 | -71 | -70
